Sampled rows, rich in hits. Any-hit rate of the full collection: about 3.5%.
RGS4 act = potentiators or activators of RGS4 | HEK293 M3R/inducible RGS4, carbachol calcium flux Fluo4; hits give low values | B-score at 10 µM | actives 0.92% (n = 310,000);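 active = B-score of the integrated calcium signal more than 4 SD below the library mean, with starting fluorescence not abnormally high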;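 note: negative B-score means reduced calcium response which marks RGS4 activation or potentiation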
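Material: Inducible-RGS4 HEK293 cells carrying M3 receptor; also added: carbachol at ECmax as muscarinic agonist stimulus; incubation: compound preincubation 20 min at room temperature before agonist; signal: Fluo4-AM (2 µM) calcium-flux fluorescence, kinetic read; measure: integrated calcium ratio converted to B score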
MrgX1 agonist = agonists of human MrgX1 receptor | AID 588627 | actives 0.44% (n = 310,000) | B-score at 10 µM | MrgX1-HEK293 cells, Fluo-4 calcium fluorescence, agonist mode; hits give high values;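 active = calcium response B-score plate-corrected fluorescence ratio at least 3 library SD, with starting fluorescence B-score inside 5 SD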
Target sequence (Q96LB2 whole entry, looked up): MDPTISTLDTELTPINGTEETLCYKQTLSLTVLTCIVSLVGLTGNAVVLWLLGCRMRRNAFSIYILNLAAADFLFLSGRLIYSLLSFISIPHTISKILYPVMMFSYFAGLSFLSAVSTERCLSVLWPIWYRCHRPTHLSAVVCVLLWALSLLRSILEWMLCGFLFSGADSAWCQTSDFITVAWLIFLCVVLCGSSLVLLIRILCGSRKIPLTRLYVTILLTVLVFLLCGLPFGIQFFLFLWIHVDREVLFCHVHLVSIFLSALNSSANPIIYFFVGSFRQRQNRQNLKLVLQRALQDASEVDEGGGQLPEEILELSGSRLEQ
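System: HEK293 cells stably expressing human MrgX1 receptor; Dosing: test compound in the initial addition of three; Schedule: overnight plating, then 30 min 37 °C plus 30 min room-temperature dye loading; Detection: kinetic calcium dye fluorescence, Fluo-4 NW; Controls: per-plate positive and negative controls for Z′ factor.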
MrgX1 antag = antagonists of human MrgX1 receptor; MRGX1-HEK293 calcium flux, Fluo-4, BAM8-22 antagonism; hits give low values; Q96LB2; actives 1.3% (n = 310,000); B-score at 10 µM;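 active = calcium-response B-score plate-corrected more than 3 library SD below zero, starting fluorescence within 5 deviations, no agonist response on first addition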;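 note: peak minus trough fluorescence over baseline after final BAM8-22 challenge near maximal dose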
MrgX1 allo act = allosterically activates human MrgX1 receptor signaling; Q96LB2; AID 588675; B-score at 10 µM; MrgX1-HEK293, Fluo-4 calcium flux, FDSS; hits give high values; actives 0.63% (n = 310,000);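 active = plate-corrected calcium response at least 3 library SD above typical, normal starting fluorescence, not activating the receptor alone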;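 note: compound read alongside a low EC10 to EC30 dose of BAM8-22 agonist; peak minus trough fluorescence over baseline measured at the second addition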
RGS4 inh = human RGS4 inhibition; B-score at 10 µM; P49798; actives 0.45% (n = 310,000); HEK293 M3R/RGS4 inducible, Fluo-4 calcium flux; hits give high values; triggered by carbachol at its EC20;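 active = B-score, a plate-corrected calcium signal, over three deviations above library mean, with baseline fluorescence within five deviations of library mean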;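 note: RGS4 expression induced by doxycycline in cells with stable M3 receptor; B-score is computed from the integrated fluorescence ratio over baseline after carbachol; higher B-score means a larger calcium signal and so more RGS4 inhibition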
Target sequence (P49798 whole entry, looked up): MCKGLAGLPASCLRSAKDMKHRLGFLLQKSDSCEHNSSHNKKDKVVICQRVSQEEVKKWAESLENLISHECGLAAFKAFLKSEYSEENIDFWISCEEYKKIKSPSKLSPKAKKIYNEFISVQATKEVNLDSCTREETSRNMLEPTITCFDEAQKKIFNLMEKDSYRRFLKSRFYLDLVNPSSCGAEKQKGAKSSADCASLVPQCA
MrgX1 ant reconf = confirmation of human MrgX1 receptor antagonists. shares compounds with MrgX1 antag. MrgX1-HEK293, BAM8-22 calcium flux, Fluo-4; hits give low values. remaining BAM8-22 calcium response % of control (hits give low values), % at 10 µM. actives 19% (n = 2,300);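 active = remaining agonist calcium response no higher than 100% minus 3 SD of agonist-only control wells, with starting fluorescence near control levels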;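 note: agonist BAM8-22 given at a near maximal EC90 to ECmax level; peak minus minimum fluorescence divided by baseline after agonist addition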
HEK293 Ca flux = counter-screen for MrgX1 antagonists: effect in parental HEK293 cells; shares compounds with MrgX1 antag; actives 2% (n = 4,000); fluorescence ratio F(max-min)/F0 at 10 µM; Fluo-4 calcium fluorescence, FDSS;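 active = duplicate-averaged calcium fluorescence ratio at least three times the standard deviation of buffer wells, a nonspecific response in parental cells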
HEK293 Ca counter = counter-screen for MrgX1 allosteric activators: effect in parental HEK293 cells. shares compounds with MrgX1 antag. parental HEK293 calcium flux, Fluo-4 fluorescence ratio; hits give high values. fluorescence ratio F(max-min)/F0 at 10 µM. actives 0.4% (n = 4,000). AID 624114;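 active = calcium fluorescence ratio, averaged over duplicates, at least 3 SD of the buffer-well ratio, meaning a nonspecific response in receptor-free cells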;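 note: untransfected parental HEK293 lacking MrgX1 used as counterscreen for MrgX1 allosteric activators; fluorescence change taken during the second addition on a kinetic imager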
HEK293 Ca cntr2 = counter-screen for MrgX1 activators: effect in parental HEK293 cells. actives 8.7% (n = 4,000). Fluo-4 calcium fluorescence (FDSS); hits give high values. AID 624115. fluorescence ratio F(max-min)/F0 at 10 µM. shares compounds with MrgX1 antag;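 active = calcium fluorescence ratio at least three times the spread of buffer wells, meaning a non-specific response in parental cells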
An asterisk follows results filed as active; i = inactive; . = no result given.

SMILES	RGS4 act	MrgX1 agonist	MrgX1 antag	MrgX1 allo act	RGS4 inh	MrgX1 ant reconf	HEK293 Ca flux	HEK293 Ca counter	HEK293 Ca cntr2
CN1CCN(S(=O)(=O)c2cccc(C(=O)Nc3sc4c(c3-c3nc5ccccc5[nH]3)CCCC4)c2)CC1	i	i	-5.5*	i	i	54.6%*	i	i	i
CCOC(=O)CN1C(=O)CN(c2ccc(C)cc2)C1=O	i	i	-4.97*	i	i	i	i	i	i
CC1CCc2sc(C(=O)N(C)CC(=O)Nc3ccc(N4CCOCC4)cc3)cc2C1 (stereo not given)	i	i	i	i	i	.	.	.	.
Cc1ccc(S(=O)(=O)N2CCN(C(=O)c3sccc3-c3ccccc3)CC2)cc1	i	i	-5.4*	i	i	i	i	i	i
C=CC[N+]1(CC#CCOC(c2ccccc2)c2ccccc2)CCOCC1	i	i	i	i	i	.	.	.	.
COc1ccc(NC(=O)C2CCCN2S(=O)(=O)c2cccs2)c([N+](=O)[O-])c1 (stereo not given)	i	i	i	i	i	.	.	.	.
Cc1ccc(S(=O)(=O)c2cnc(-c3ccccc3)nc2N2CCN(C)CC2)cc1	i	i	i	i	i	.	.	.	.
Cc1ccccc1OCCN(C#N)c1nc(N(C)C)nc(N(C)C)n1	i	i	-4.93*	i	i	i	i	i	i
CC(=O)Nc1ccc(NC(=O)Nc2ccc3c(c2)N(C)C(=O)CS3)cc1	i	i	i	i	i	.	.	.	.
O=C(NCc1ccco1)c1cnn2c(C(F)(F)F)cc(-c3ccccc3)nc12	i	i	-4.74*	i	i	i	i	i	i
Cc1ccc(C)c(NC(=O)CN(C)C(=O)c2cccc(S(=O)(=O)N(C)C)c2)c1	i	i	-4.93*	i	i	84.4%*	i	i	i
C=CCNC(=O)c1ccc(OC2CCN(S(=O)(=O)N(C)C)CC2)cc1	i	i	i	i	i	.	.	.	.
Cc1nn(C)c(C)c1CN(Cc1nc(CCC(C)C)no1)C(C)C	i	i	-4.63*	i	i	i	i	i	i
C=C1C(=O)O[C@H]2C[C@]3(C)C([C@@H](OC(=O)/C(C)=C/C)[C@H]12)[C@](C)(O)CC[C@H]3O (stereo not given in full)	i	i	i	i	i	.	.	.	.
CC1Cc2ccccc2N1Cc1cc(=O)n2ccsc2n1 (stereo not given)	.	i	i	i	.	.	.	.	.
O=C(Cn1c(C(F)(F)F)nc2ccccc21)Nc1ccccc1N1CCOCC1	i	i	-9.34*	i	i	i	i	i	i
COC(=O)c1cc2ccsc2n1Cc1nc(-c2ccc(Cl)cc2)oc1C	i	i	i	i	i	.	.	.	.
COc1ccc([N+](=O)[O-])cc1NC(=O)C1C2C=CC(C2)C1C(=O)O (stereo not given)	i	i	i	i	i	.	.	.	.
CCOCCCNC(=S)N1CCN(c2nc(-c3ccc(F)cc3)cs2)CC1	i	i	-6.42*	i	i	71.3%*	i	i	i
Cc1c(C(=O)OCCOc2ccccc2)[nH]c2c1C(=O)CCC2	i	i	-5.15*	i	i	66.9%*	i	i	i
CC(CCN1C(Nc2ccccc2)=NC[C@@H]1Cc1ccccc1)c1ccccc1 (stereo not given in full)	i	i	i	i	i	.	.	.	.
Cc1ccc(S(=O)(=O)N2CCN(C(=O)CC(C)n3cncn3)CC2)cc1C (stereo not given)	i	i	i	i	i	.	.	.	.
COCCCn1c(O)c(/C=C2\N=C(C#N)C(=Nc3ccc(C)cc3)O2)sc1=S	i	i	-11.1*	i	i	i	i	i	i
Cc1cccc2cc3c(N)c(C(=O)N4CCc5ccccc54)sc3nc12	i	i	-8.38*	i	i	i	0.48*	i	58.5*
CCCCC(O)(CCCC)C(=O)NN(C(=O)c1cccnc1Cl)c1ccccc1	i	i	i	i	i	.	.	.	.
SMILES	RGS4 act	MrgX1 agonist	MrgX1 antag	MrgX1 allo act	RGS4 inh	MrgX1 ant reconf	HEK293 Ca flux	HEK293 Ca counter	HEK293 Ca cntr2
O=C(CCCn1c(SCc2cccc(F)c2)nc2ccccc2c1=O)NCC1CCCO1 (stereo not given)	i	i	-5.2*	i	i	i	i	i	i
CSc1ccc(CN2CCN(Cc3ccccc3)C(CCO)C2)cc1 (stereo not given)	i	i	-4.84*	i	i	82.7%*	i	i	i
Cc1nn(CCO)c2nc(-c3cccs3)cc(C(F)(F)F)c12	i	i	-9.49*	i	i	i	i	i	i
CCc1ccccc1NC(=O)[C@@H]1CCC(=O)N1C1OC(=O)c2ccccc21 (stereo not given in full)	i	i	-8.13*	i	i	84.9%*	i	i	i
O=C1CC(C(=O)Nc2nccs2)C(c2ccccc2)O1 (stereo not given)	i	i	-6.3*	i	i	i	i	i	i
COc1ccc(CNC(=O)CSc2nc3ccc(N)cc3s2)cc1	i	i	i	i	i	.	.	.	.
CNCc1ccccc1OCC(=O)Nc1ccccc1	i	i	-4.59*	i	i	i	i	i	i
O=C1CC[C@@H](OCc2ccccc2)CCN1CC[C@H](Sc1ccccc1)c1ccccc1	i	i	i	i	i	.	.	.	.
Cc1cc(C(=O)N2CC=C(c3ccccc3)CC2)c2ccccc2n1	i	i	-4.72*	i	i	i	i	i	i
CN1C(=O)CC(N2CCN(CC(N)=O)CC2)C1=O (stereo not given)	i	i	-5.62*	i	i	i	i	i	i
CCOc1ccc(CNC(=O)CCC(=O)n2ncc3ccc(Cl)cc32)cc1	i	i	i	i	i	.	.	.	.
COc1ccc(CN(C(=O)CSc2nnc(-c3ccc(F)cc3)o2)c2ccc(F)cc2)cc1	i	i	i	i	i	.	.	.	.
CCc1noc(C)c1C(=O)N(C)CC(=O)Nc1ccc(Br)cc1C	i	i	i	i	i	.	.	.	.
O=C(CSC1=NCCS1)N1CCN(c2ccc(Cl)cc2)CC1	i	i	-6.34*	i	i	i	i	i	i
CC(C)Sc1nc2c(c(=O)n1C)SC(C)C2 (stereo not given)	i	i	-6.94*	i	i	i	i	i	i

Assay outcomes from PubChem.
